Data reported in paper PMC6467287 (Bioorganic & medicinal chemistry letters, 2018).

Key:
[1] = test system: DUBs (decomposition of high molecular weight ubiquitinated proteins, HMW-Ub) in HEK 293T cell lysates; format: biochemical; settings: for DUB inhibitory activity, SAR statement in words: ring B amine modification; for stabilization of the HMW-Ub pool (in words): HEK 293T HA-Ub lysates, 37 °C; for increase of inhibitory potency (factor): relative to C4
[2] = test system: 26S proteasome (flux through the ubiquitin-proteasome system); assay: G76VUb-GFP assay in HEK 293T cells; format: cell-based; settings: HEK 293T cells expressing G76VUb-GFP
[3] = target: T1, SENP6 (Homo sapiens, UniProt Q9GZR1); assay: SENP6-catalyzed deSUMOylation of RanGap; format: biochemical; settings: 30 min at room temperature with inhibitor
T1 sequence (Q9GZR1 628-1112): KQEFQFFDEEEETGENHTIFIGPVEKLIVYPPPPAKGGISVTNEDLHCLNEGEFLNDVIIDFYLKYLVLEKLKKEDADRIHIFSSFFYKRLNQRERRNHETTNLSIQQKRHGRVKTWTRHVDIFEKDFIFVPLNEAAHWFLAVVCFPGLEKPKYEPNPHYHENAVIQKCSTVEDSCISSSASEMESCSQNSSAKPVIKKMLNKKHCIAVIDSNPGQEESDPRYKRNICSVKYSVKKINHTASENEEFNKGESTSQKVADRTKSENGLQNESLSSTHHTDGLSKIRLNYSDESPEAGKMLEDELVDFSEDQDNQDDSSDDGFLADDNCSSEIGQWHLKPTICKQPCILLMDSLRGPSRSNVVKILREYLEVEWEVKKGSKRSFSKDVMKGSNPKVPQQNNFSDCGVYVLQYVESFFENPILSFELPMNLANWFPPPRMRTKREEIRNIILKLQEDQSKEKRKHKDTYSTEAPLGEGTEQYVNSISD
Method in brief: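 His6-tagged SENP6 catalytic domain (aa 628-1112, 200 nM) was preincubated with test compound for 30 min at room temperature. SUMOylated His6-RanGap1 catalytic domain (aa 418-588, 3 μM) was then added for 10 min at 37 °C. Reactions were quenched in Laemmli buffer, resolved by SDS-PAGE and blotted with anti-His6 antibody.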

[4] = test system: K562 leukemia cells; assay: Effects on K562 leukemia cells; format: cell-based; settings: for accumulation of K48-linked HMW-Ub / Bcr-Abl level: 50 μM, 2 h; for Bcr-Abl level: anti-Abl immunoblot
Method in brief: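 K562 cells were treated with test compound (50 μM, 2 h) and immunoblotted for K48-linked ubiquitin and for Bcr-Abl (anti-Abl); Bcr-Abl was also tested over a dose range. For the bortezomib series, cells got test compound (50 μM) with or without bortezomib (6 μM) for 4 h. Lysates were sonicated in SDS before PAGE. Cell cycle was read by FACS, scoring G1 and sub-G1 (apoptotic) cells.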

[5] = test system: endogenous K48-linked HMW ubiquitin pool in untransfected HEK 293T lysates; format: biochemical; settings: read-out: EC50 for stabilization of the endogenous K48-linked HMW ubiquitin pool
[6] = target: DUBs (USP9x, USP19, USP7/8, USP28/15, UCHL5, UCHL3, UCHL1) in HEK 293T cell lysates (Homo sapiens, UniProt Q93009); assay: HA-Ub-VS activity profiling of HEK 293T cell lysates; format: biochemical; settings: HEK 293T cell lysate
Sequence of DUBs (USP9x, USP19, USP7/8, USP28/15, UCHL5, UCHL3, UCHL1) in HEK 293T cell lysates (Homo sapiens, UniProt Q93009) (Q93009 whole entry): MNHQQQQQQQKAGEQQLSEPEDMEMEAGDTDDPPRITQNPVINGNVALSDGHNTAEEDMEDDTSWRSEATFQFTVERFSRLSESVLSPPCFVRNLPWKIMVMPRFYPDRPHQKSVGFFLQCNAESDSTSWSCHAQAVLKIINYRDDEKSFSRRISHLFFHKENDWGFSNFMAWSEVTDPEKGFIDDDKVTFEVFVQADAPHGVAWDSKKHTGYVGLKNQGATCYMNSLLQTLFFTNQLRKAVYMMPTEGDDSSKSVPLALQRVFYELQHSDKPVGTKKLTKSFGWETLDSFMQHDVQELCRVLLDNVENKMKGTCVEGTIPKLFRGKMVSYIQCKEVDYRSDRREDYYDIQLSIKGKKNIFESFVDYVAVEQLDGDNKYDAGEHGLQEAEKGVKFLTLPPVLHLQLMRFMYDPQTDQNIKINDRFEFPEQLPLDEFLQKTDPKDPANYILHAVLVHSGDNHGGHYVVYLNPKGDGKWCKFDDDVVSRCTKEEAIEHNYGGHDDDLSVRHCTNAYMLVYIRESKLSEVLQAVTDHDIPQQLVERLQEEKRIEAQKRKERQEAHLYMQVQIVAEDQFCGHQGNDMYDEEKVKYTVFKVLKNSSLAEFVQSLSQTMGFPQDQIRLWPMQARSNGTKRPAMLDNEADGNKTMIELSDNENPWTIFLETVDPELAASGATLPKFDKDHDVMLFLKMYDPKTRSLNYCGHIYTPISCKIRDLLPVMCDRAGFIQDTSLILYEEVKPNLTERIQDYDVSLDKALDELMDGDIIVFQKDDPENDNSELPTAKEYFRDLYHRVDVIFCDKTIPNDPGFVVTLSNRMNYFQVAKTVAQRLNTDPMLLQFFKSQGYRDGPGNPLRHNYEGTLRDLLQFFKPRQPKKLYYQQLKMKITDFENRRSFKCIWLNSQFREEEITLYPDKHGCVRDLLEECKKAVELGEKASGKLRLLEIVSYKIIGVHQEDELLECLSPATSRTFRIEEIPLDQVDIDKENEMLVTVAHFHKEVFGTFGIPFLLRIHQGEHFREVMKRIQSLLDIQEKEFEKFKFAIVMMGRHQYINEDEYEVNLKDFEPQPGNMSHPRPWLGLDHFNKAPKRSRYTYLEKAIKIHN
Method in brief: (§1)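 HEK 293T lysate (1.5 mg/ml) was treated with test compound (25 μM) or DMSO, then HA-Ub-VS (1.5 μM) was added, or both were added together. Timed aliquots were anti-HA blotted. For the dilution test, lysate (15 mg/ml) was preincubated with compound (250 μM) for 30 min, diluted tenfold, then given HA-Ub-VS (1.5 μM). USP7 was read by anti-USP7 blot as the probe-shifted band.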

[7] = test system: DUBs (USP9x, USP19, USP7/8, USP28/15, UCHL5, UCHL3, UCHL1) in HEK 293T cell lysates; assay: as above; format: biochemical
Method in brief: as §1

[8] = test system: trypsin; assay: Trypsin-catalyzed hydrolysis of diarylcarbonates; format: biochemical
Method in brief: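 The diarylcarbonate served as substrate for trypsin. Hydrolysis velocity was measured across substrate concentrations, and Km and kcat were derived from the velocity versus substrate concentration plot.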

[9] = test system: MCF7 breast cancer cells; assay: Effects on MCF7 cells; format: cell-based; settings: for cytotoxicity of C17 hydrolysis products: viability of MCF7 cells
[10] = test system: NCc1ccc(OC(=O)Oc2ccc3ccccc3c2)cc1; assay: purified protein, by the assay type; settings: other: chymotrypsin; 37.0 °C
[11] = test system: N/N=C/NCc1ccc(OC(=O)Oc2ccc3ccccc3c2)cc1; assay: purified protein, by the assay type; settings: other: chymotrypsin; 37.0 °C
[12] = target: USP9x (Homo sapiens, UniProt Q93008); assay: Time-dependent inhibition of recombinant USP9x; format: biochemical; settings: read-out: kon of commercially available DUB inhibitors (range)
Sequence of USP9x (Q93008 whole entry, species assumed): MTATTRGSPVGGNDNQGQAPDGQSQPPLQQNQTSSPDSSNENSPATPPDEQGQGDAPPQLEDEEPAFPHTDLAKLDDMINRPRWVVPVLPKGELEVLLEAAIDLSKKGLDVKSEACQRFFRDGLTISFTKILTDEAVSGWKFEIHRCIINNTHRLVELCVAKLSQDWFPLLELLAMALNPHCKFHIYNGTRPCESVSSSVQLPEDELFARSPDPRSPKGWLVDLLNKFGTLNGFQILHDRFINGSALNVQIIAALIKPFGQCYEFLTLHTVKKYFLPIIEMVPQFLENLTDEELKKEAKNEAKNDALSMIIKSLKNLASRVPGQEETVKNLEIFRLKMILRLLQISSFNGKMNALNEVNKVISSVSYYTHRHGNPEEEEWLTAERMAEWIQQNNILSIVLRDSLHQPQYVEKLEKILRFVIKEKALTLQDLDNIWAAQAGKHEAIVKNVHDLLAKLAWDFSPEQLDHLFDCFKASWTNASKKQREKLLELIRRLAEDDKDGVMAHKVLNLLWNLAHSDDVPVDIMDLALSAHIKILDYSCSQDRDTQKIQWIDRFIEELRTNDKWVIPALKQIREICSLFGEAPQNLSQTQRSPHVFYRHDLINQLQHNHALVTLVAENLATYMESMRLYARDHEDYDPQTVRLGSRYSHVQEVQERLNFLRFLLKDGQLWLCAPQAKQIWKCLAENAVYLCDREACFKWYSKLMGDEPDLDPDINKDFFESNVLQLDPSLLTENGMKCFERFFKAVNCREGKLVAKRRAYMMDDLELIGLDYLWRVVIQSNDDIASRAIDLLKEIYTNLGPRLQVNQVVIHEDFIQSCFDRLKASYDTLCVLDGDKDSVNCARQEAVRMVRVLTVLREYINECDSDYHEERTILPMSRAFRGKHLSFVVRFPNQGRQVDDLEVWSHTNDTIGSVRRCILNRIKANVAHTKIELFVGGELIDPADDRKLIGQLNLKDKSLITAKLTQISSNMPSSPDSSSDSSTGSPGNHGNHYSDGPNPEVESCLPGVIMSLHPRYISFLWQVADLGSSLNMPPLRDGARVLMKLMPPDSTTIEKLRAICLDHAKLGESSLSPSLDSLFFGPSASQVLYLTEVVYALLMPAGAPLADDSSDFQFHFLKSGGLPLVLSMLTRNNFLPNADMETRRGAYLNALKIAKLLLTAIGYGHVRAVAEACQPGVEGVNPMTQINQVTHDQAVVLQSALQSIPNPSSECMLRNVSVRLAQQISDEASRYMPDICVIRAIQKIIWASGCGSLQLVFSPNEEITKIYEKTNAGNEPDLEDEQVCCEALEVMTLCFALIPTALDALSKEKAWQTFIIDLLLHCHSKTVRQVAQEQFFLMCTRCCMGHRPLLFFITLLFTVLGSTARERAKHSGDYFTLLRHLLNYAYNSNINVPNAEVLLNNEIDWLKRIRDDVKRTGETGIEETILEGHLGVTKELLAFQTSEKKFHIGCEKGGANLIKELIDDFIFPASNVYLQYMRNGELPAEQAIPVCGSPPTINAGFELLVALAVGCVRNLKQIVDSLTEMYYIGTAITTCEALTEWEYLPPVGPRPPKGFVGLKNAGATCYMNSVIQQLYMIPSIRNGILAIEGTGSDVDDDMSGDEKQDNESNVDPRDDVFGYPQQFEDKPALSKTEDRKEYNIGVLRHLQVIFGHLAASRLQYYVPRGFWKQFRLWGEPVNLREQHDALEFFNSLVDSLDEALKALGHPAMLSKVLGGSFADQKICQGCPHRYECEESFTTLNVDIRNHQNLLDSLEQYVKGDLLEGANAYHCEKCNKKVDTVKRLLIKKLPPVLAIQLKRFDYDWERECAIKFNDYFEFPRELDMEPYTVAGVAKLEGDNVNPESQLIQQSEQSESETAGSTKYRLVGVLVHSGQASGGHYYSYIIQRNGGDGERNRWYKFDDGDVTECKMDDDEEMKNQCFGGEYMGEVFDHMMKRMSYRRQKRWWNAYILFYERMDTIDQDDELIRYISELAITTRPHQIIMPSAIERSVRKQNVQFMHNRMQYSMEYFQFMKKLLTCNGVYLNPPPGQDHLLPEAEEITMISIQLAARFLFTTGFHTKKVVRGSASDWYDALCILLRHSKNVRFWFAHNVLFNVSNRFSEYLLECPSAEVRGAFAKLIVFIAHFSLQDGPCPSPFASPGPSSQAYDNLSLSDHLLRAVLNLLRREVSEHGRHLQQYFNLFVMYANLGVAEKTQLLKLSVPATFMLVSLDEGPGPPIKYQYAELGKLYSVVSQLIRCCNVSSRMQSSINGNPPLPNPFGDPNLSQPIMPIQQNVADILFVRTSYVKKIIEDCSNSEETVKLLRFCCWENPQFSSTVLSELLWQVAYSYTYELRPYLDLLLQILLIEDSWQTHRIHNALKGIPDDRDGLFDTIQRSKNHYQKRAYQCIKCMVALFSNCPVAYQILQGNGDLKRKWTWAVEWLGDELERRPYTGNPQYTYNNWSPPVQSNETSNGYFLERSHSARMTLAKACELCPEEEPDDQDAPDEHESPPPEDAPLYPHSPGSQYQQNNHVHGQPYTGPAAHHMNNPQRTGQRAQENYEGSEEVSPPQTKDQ

CC(C)(C)OC(=O)NCc1ccc(OC(=O)Oc2ccccc2)cc1 [C3]
DUB inhibitory activity, SAR statement in words [1]: activity was lost

CC(C)C[C@H](NC(=O)[C@H](Cc1ccccc1)NC(=O)c1cnccn1)B(O)O [bortezomib, reference compound]
stabilization of the HMW-Ub pool (in words) [1]: failed to stabilize
GFP fluorescence in G76VUb-GFP assay [2]: significantly increased

Cc1cc(C(=O)CN2CCCC2)c(C)n1-c1ccc(F)cc1 [IU1, reference compound]
stabilization of the HMW-Ub pool (in words) [1]: little effect

O=C(Oc1ccccc1)Oc1ccc(CNCc2ccc(Cl)cc2)cc1 [C5]
DUB inhibitory activity, SAR statement in words [1]: retained DUB inhibitory activity

NCc1ccc(OC(=O)Oc2ccc(Br)cc2)cc1 [C15]
inhibition of SENP6-catalyzed deSUMOylation of RanGap [3]: failed to inhibit
increase of inhibitory potency (factor) [1]: approximately 10
GFP fluorescence in G76VUb-GFP assay [2]: failed to increase
accumulation of K48-linked HMW-Ub [4]: caused the accumulation
Bcr-Abl level [4]: decrease
EC50 [5]: < 50 µM

NCc1ccc(OC(=O)Oc2ccc3ccccc3c2)cc1 [C17]
inhibition of USP7 (anti-USP7 immunoblot after HA-UbVS) [6]: inhibition of USP7 was confirmed
HA-Ub-VS labeling of DUB bands ([7]; compound (25 μM) and HA-Ub-VS (1.5 μM) added simultaneously): no inhibition of DUB labeling was observed
HA-Ub-VS labeling of DUB bands ([7]; lysate treated with compound (25 μM) followed by HA-Ub-VS (1.5 μM)): decreasing the labeling of all the bands
HA-Ub-VS labeling of DUB bands ([7]; pre-incubated with compound (250 μM) 30 min, diluted 10-fold before HA-Ub-VS): labeling was reduced
kcat as substrate [8]: 0.02 s⁻¹
GFP fluorescence in G76VUb-GFP assay [2]: failed to increase
accumulation of soluble HMW-Ub ([9]; MCF7 cells, 50 μM, 4 h): caused the accumulation
Mdm2 levels ([9]; MCF7 cells, 4 h): decreased
p21/WAF1 levels ([9]; MCF7 cells, 4 h): robust increase
p53 levels ([9]; MCF7 cells, 4 h): concomitant increase
cell viability ([9]; MCF7 cells, treated every 24 h, 72 h, Alamar Blue): cell viability decreased
accumulation of K48-linked HMW-Ub [4]: caused the accumulation
Bcr-Abl level [4]: decrease
G1 and apoptotic (sub G1) cells ([4]; 24 h incubation, FACS): dose-dependent increase
Bcr-Abl degradation in the presence of bortezomib ([4]; C17 50 μM, bortezomib 6 μM, 4 h): did not prevent
EC50 [5]: < 50 µM

NCc1ccc(NC(=O)Oc2ccccc2)cc1 [C8]
stabilization of the HMW-Ub pool (in words) [1]: did not stabilize

Oc1ccc2ccccc2c1 [2-naphthol]
cytotoxicity of C17 hydrolysis products [9]: not cytotoxic

NCc1ccc(OC(=O)Nc2ccccc2)cc1 [C7]
stabilization of the HMW-Ub pool (in words) [1]: did not stabilize

chymotrypsin (Bos taurus)
Km [10]: 1 µM
kcat [10]: 0.03 s⁻¹
Km [11]: 1 µM
kcat [11]: 0.03 s⁻¹

CC(C)(C)CNCc1ccc(OC(=O)Oc2ccc3ccccc3c2)cc1 [C20]
DUB inhibitory activity, SAR statement in words [1]: Inhibitory activity was retained

Cc1ccc(/C=C2\CNC/C(=C\c3ccc(C)cc3)C2=O)cc1 [NSC-632839]
kon [12]: 49 to 140 M⁻¹ s⁻¹

N/N=C/NCc1ccc(OC(=O)Oc2ccc3ccccc3c2)cc1 [C22]
inhibition of SENP6-catalyzed deSUMOylation of RanGap [3]: failed to inhibit
DUB inhibitory activity, SAR statement in words [1]: efficacious
kcat as substrate [8]: 0.001 s⁻¹

CC(C)(C)OC(=O)NCc1ccc(OC(=O)Oc2ccc(Cl)cc2)cc1 [C23]
DUB inhibitory activity, SAR statement in words [1]: Inhibitory activity was not recovered

CC(C)(C)OC(=O)NCc1ccc(OC(=O)Oc2ccc3ccccc3c2)cc1 [C19]
DUB inhibitory activity, SAR statement in words [1]: Inhibitory activity was not recovered

NCc1ccc(O)cc1 [4-aminomethylphenol]
cytotoxicity of C17 hydrolysis products [9]: not cytotoxic

NCc1ccc(OC(=O)Oc2ccc(Cl)cc2)cc1 [C14]
inhibition of SENP6-catalyzed deSUMOylation of RanGap [3]: failed to inhibit
increase of inhibitory potency (factor) [1]: approximately 10
GFP fluorescence in G76VUb-GFP assay [2]: failed to increase
accumulation of K48-linked HMW-Ub [4]: caused the accumulation
Bcr-Abl level [4]: decrease
EC50 [5]: < 50 µM

O=C1/C(=C/c2ccc([N+](=O)[O-])cc2)CS(=O)(=O)C/C1=C\c1ccc([N+](=O)[O-])cc1 [G5, G5 isopeptidase inhibitor 1, reference compound]
stabilization of the HMW-Ub pool (in words) [1]: stabilized
GFP fluorescence in G76VUb-GFP assay [2]: No significant increase

NCc1ccc(OC(=O)Oc2cccc3ccccc23)cc1 [C18]
GFP fluorescence in G76VUb-GFP assay [2]: failed to increase
accumulation of K48-linked HMW-Ub [4]: caused the accumulation
Bcr-Abl level [4]: decrease
EC50 [5]: < 50 µM

CC(C)CNCc1ccc(OC(=O)Oc2ccc3ccccc3c2)cc1 [C21]
DUB inhibitory activity, SAR statement in words [1]: somewhat deleterious
